Measurements of several laboratories.
Lines come from different studies, so protocols differ.
Observed: enzyme activity
Action: inhibitor
CDK2 with cyclin A: Cyclin-dependent kinase 2, with cyclin A (CDK2, Homo sapiens, UniProt P24941)
CDK2 with cyclin E: Cyclin-dependent kinase 2, with cyclin E (CDK2, Homo sapiens, UniProt P24941)

For `CC(C)(O)[C@H]1CC[C@H](Nc2ccc3ncc(-c4cccc(C(F)(F)F)c4)n3n2)CC1`, the remaining activity was 96.9% (CDK2 with cyclin A; 1 µM).
For `Nc1nc(Nc2ccccc2)sc1C(=O)c1c(F)cccc1F`, the remaining activity was 2% (CDK2 with cyclin A; 10 µM).
`O=C(Nc1cnn(-c2csc(C(=O)NC3COC3)c2)c1)Nc1c(F)cccc1Cl` has a remaining activity of 94.2% (Cyclin-dependent kinase 2, with cyclin A1 (CDK2, Homo sapiens, UniProt P24941); 5 µM).
The remaining activity of `CC(C)(C)C(=O)c1sc(NC2CCCCC2)nc1N` is reported as 13% (CDK2 with cyclin A; 10 µM).
The remaining activity of `Cn1c(=O)n(-c2ccc(C(C)(C)C#N)cc2)c2c3cc(-c4cnc5ccccc5c4)ccc3ncc21` is reported as 74% (CDK2 with cyclin A; 10 µM).
The remaining activity of `Cc1ccc(Nc2nccc(N(C)c3ccc4c(C)n(C)nc4c3)n2)cc1S(N)(=O)=O` is reported as 96.4% (CDK2 with cyclin E; 0.5 µM).
`COc1cc(Nc2cnc(C#N)c(O[C@H](C)CN(C)C)n2)ncc1-c1cnn(C)c1` has a remaining activity of 91% (CDK2 with cyclin A; radiometric; 10 µM).
`CC(C)(C)c1nc2c(s1)c1nc(N)ncc1c1ccc(NS(=O)(=O)c3c(F)cccc3F)c(F)c12` has a remaining activity of 93% (Cyclin-dependent kinase 2, with cyclin E1 (CDK2, Homo sapiens, UniProt P24941); radiometric; 1 µM).
`Cc1sc(C(=O)NC2COC2)cc1-n1cc(NC(=O)Nc2c(F)cccc2Cl)cn1` gave a remaining activity of 98.3% (CDK2 with cyclin A; 10 µM).
`CC(C)(C)c1nc(-c2cccc(NS(=O)(=O)c3c(F)cccc3F)c2F)c(-c2ccnc(N)n2)s1` gave a remaining activity of 72% (Cyclin-dependent kinase 2, with cyclin A2 (CDK2, Homo sapiens, UniProt P24941); radiometric; 1 µM).
With `O=C(Nc1cnn(-c2csc(C(=O)NC3COC3)c2)c1)Nc1ccccc1Cl` the remaining activity was 93.2% (Cyclin-dependent kinase 2, with cyclin O (CDK2, Homo sapiens, UniProt P24941); 5 µM).
`Cc1ccc(C(=O)Nc2ccc(CN3CCN(C)CC3)c(C(F)(F)F)c2)cc1C#Cc1cnc2cccnn12` has a remaining activity of 96% (Cyclin-dependent kinase 2 (CDK2, Homo sapiens, UniProt P24941); 23.5 nM).
The remaining activity of `FC(F)c1nc2ccccc2n1-c1nc(N2CCOCC2)nc(N2CCOCC2)n1` is reported as 77% (CDK2 with cyclin A; 10 µM).
`Cc1cnc(NC2CCOCC2)nc1-n1cnc(C(=O)NC(CN)c2cc(F)cc(Cl)c2)c1` (stereo not drawn) has a remaining activity of 3% (CDK2 with cyclin E; radiometric; 1 µM).
`COc1cc(Cl)c(C(=O)N[C@@H](CN[C@H]2CC[C@@H](N)CC2)Cc2ccc(C#N)cc2)cc1-c1ccc(CN[C@H](C)c2ccc(C)cc2)o1` has a remaining activity of 90% (CDK2 with cyclin E; 1 µM).
